Bmax, IC50 and Kd data for one molecule are collected here from ChEMBL document CHEMBL2417508, “Synthesis and evaluation of a 125I-labeled iminodihydroquinoline-derived tracer for imaging of voltage-gated sodium channels” (Bioorg Med Chem Lett, 2013).

The species entered for test [1] is Rattus norvegicus. Nature of the test: Binding affinity to voltage-gated sodium channel in rat brain synaptosomal membranes relative to control. The test is classed as cell membranes.
Test [2] can be described thus: Inhibition of voltage-gated sodium channel in rat brain homogenate. The test is classed as tissue-based. Summed up: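 Radioligand displacement of [3H]batrachotoxin binding was measured in rat brain homogenates, and IC50 was derived.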
For test [3], the target named is Sodium channel protein type 2 subunit alpha (Rattus norvegicus, UniProt P04775). The experiment in a line: Inhibition of rat brain voltage-gated sodium channel subunit alpha Nav1.2-mediated current expressed in CHO cells. The test is classed as cell-based.
Test [4] is described as follows: Binding affinity to voltage-gated sodium channel in rat brain synaptosomal membranes. The test is classed as cell membranes.

Molecules are shown by their SMILES.

One may read the IC50 as the midpoint of a concentration-inhibition curve. A word on the Kd: it is the free concentration of one partner at which half of the binding sites on the other are occupied at equilibrium, for simple one-to-one binding. The low end stands for a tighter complex, the high end for a looser complex.

Sodium channel protein type 2 subunit alpha, sequence (P04775 whole entry): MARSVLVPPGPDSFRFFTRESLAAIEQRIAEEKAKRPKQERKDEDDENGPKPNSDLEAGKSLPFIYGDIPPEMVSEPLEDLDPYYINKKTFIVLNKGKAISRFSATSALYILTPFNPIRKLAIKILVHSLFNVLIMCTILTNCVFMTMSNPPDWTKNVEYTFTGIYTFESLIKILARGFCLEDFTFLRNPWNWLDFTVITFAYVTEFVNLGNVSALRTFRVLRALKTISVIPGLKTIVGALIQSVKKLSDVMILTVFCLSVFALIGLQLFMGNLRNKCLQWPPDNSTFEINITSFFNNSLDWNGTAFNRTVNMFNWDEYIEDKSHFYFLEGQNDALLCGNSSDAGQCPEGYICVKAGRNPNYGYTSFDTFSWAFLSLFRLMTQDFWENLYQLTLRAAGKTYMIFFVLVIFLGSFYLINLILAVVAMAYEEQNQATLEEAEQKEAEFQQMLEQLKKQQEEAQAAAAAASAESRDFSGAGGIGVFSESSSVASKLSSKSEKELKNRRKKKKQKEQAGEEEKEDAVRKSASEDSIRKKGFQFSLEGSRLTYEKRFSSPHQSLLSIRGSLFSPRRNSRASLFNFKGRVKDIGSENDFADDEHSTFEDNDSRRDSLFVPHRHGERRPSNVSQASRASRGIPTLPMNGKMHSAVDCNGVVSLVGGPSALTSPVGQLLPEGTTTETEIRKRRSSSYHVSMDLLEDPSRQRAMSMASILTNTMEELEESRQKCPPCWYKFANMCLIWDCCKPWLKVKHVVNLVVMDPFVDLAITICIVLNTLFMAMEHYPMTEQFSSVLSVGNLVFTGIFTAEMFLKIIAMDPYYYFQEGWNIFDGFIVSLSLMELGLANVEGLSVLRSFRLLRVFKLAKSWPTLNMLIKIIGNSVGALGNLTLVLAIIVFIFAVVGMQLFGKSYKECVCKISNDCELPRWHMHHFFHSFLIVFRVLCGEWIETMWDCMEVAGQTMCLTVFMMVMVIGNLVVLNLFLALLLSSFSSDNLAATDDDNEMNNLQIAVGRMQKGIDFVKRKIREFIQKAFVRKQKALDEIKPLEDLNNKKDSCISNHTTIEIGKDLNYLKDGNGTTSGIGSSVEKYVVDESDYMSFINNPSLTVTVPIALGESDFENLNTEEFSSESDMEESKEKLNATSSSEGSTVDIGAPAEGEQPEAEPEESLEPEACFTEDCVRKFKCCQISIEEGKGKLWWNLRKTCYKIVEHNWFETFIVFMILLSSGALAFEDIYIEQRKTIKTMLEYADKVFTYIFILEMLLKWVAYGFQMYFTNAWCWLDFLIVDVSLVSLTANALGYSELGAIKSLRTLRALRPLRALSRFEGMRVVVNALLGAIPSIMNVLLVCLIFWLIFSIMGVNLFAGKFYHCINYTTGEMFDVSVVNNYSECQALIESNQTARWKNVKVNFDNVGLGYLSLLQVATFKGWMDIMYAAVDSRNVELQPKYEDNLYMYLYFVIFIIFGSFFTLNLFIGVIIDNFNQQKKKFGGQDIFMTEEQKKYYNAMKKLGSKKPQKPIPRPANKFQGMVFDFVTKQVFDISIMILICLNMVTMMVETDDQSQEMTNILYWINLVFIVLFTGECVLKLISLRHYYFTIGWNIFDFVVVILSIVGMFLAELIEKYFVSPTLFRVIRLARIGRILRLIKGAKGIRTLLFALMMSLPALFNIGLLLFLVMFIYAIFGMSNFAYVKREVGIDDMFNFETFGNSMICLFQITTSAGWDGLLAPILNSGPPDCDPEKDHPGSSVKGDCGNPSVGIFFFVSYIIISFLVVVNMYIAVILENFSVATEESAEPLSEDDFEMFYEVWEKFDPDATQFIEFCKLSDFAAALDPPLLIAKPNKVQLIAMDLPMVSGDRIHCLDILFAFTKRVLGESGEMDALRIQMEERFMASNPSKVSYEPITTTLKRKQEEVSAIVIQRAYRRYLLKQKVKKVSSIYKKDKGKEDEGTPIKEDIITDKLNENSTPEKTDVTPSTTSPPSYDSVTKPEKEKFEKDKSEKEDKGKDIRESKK

As to `CCCCC/N=c1\ccn(Cc2ccccc2)c2cc(Cl)ccc12`, the Bmax in test [1] turned out to be 5.4 pmol/mg. For the same molecule, the 50% inhibitory concentration (IC50) in test [2] came out at 8.1 nM; in test [3] it was 9 nM. The molecule also came in with a dissociation constant (Kd) in test [4] of 2.2 nM.
